From ChEMBL document CHEMBL1649387, “Synthesis and evaluation of quinonoid compounds against tumor cell lines” (Eur J Med Chem, 2011)
The source made the active and inactive calls. The calls are words filed in the database; no cut-off is given here.

Legend:
SF-295 [1] = test: Cytotoxicity against human SF295 cells after 72 hrs by MTT assay; type: functional, cell-based; settings: SF-295, 72 h
MDA-MB-435 [2] = test: Cytotoxicity against human MDA-MB-435 cells after 72 hrs by MTT assay; type: functional, cell-based; settings: MDA-MB-435, 72 h
HCT-8 [3] = test: Induction of apoptosis in human HCT8 cells assessed as cell viability at 5 uM after 24 hrs by trypan blue exclusion assay; type: functional, cell-based
Method in brief: (§1)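 Cells incubated 24 h, with or without 24 h pretreatment with 5 mM NAC. Viability determined by trypan blue dye exclusion.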

SF-295 [4] = test: Induction of lipid peroxidation in human SF295 cells assessed as increase in TBARS formation at 5 uM after 24 hrs; type: functional, cell-based
Method in brief: (§2)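 Cells treated 24 h, with or without 24 h pretreatment with 5 mM NAC. Cells lysed with Tris-HCl (15 mM, 1 h) and heated with TCA/HCl/thiobarbituric acid for 15 min at 100 °C, then centrifuged. TBARS read at 532 nm against hydrolyzed 1,1,3,3-tetramethoxypropane standard and normalized to protein.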

MDA-MB-435 [5] = test: Induction of apoptosis in human MDA-MB-435 cells assessed as cell viability at 5 uM after 24 hrs by trypan blue exclusion assay in presence of […]; type: functional, cell-based; method in brief: as §1
SF-295 [6] = test: Induction of lipid peroxidation in human SF295 cells assessed as increase in TBARS formation at 5 uM after 24 hrs in presence of […]; type: functional, cell-based; method in brief: as §2
HCT-8 [7] = test: Induction of apoptosis in human HCT8 cells assessed as cell viability at 5 uM after 24 hrs by trypan blue exclusion assay in presence of […]; type: functional, cell-based; method in brief: as §1
HCT-8 [8] = test: Induction of lipid peroxidation in human HCT8 cells assessed as increase in TBARS formation at 5 uM after 24 hrs; type: functional, cell-based; method in brief: as §2
MDA-MB-435 [9] = test: Induction of lipid peroxidation in human MDA-MB-435 cells assessed as increase in TBARS formation at 5 uM after 24 hrs in presence of […]; type: functional, cell-based; method in brief: as §2
MDA-MB-435 [10] = test: Genotoxicity in human MDA-MB-435 cells assessed as DNA strand breaks at 5 uM after 24 hrs by comet assay; type: functional, cell-based
Method in brief: (§3)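 Cells treated 24 h, with or without 24 h pretreatment with 5 mM NAC. Cells embedded in 0.75% low-melt agarose and lysed (pH 10.0, 4 °C, ≥1 h). DNA unwound 20 min in 300 mM NaOH/1 mM EDTA (pH >13), then electrophoresed 20 min at 0.86 V/cm and stained with ethidium bromide. 100 cells scored visually into classes 0–4 to give damage index.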

HL-60 [11] = test: Genotoxicity in human HL60 cells assessed as DNA strand breaks at 5 uM after 24 hrs by comet assay; type: functional, cell-based; method in brief: as §3
MDA-MB-435 [12] = test: Induction of lipid peroxidation in human MDA-MB-435 cells assessed as increase in TBARS formation at 5 uM after 24 hrs; type: functional, cell-based; method in brief: as §2
HCT-8 [13] = test: Genotoxicity in human HCT8 cells assessed as DNA strand breaks at 5 uM after 24 hrs by comet assay; type: functional, cell-based; method in brief: as §3
HL-60 [14] = test: Induction of apoptosis in human HL60 cells assessed as cell viability at 5 uM after 24 hrs by trypan blue exclusion assay in presence of […]; type: functional, cell-based; method in brief: as §1
MDA-MB-435 [15] = test: Genotoxicity in human MDA-MB-435 cells assessed as DNA strand breaks at 5 uM after 24 hrs by comet assay in presence of […]; type: functional, cell-based; method in brief: as §3
HL-60 [16] = test: Genotoxicity in human HL60 cells assessed as DNA strand breaks at 5 uM after 24 hrs by comet assay in presence of […]; type: functional, cell-based; method in brief: as §3
HL-60 [17] = test: Cytotoxicity against human HL60 cells after 72 hrs by MTT assay; type: functional, cell-based; settings: HL-60, 72 h
SF-295 [18] = test: Genotoxicity in human SF295 cells assessed as DNA strand breaks at 5 uM after 24 hrs by comet assay in presence of […]; type: functional, cell-based; method in brief: as §3
HCT-8 [19] = test: Genotoxicity in human HCT8 cells assessed as DNA strand breaks at 5 uM after 24 hrs by comet assay in presence of […]; type: functional, cell-based; method in brief: as §3
MDA-MB-435 [20] = test: Induction of apoptosis in human MDA-MB-435 cells assessed as cell viability at 5 uM after 24 hrs by trypan blue exclusion assay; type: functional, cell-based; method in brief: as §1
SF-295 [21] = test: Induction of apoptosis in human SF295 cells assessed as cell viability at 5 uM after 24 hrs by trypan blue exclusion assay in presence of […]; type: functional, cell-based; method in brief: as §1
HCT-8 [22] = test: Cytotoxicity against human HCT8 cells after 72 hrs by MTT assay; type: functional, cell-based; settings: HCT-8, 72 h
PBMC = test: Cytotoxicity against human PBMC cells after 72 hrs by Alamar Blue assay; type: cell-based
HL-60 [23] = test: Induction of lipid peroxidation in human HL60 cells assessed as increase in TBARS formation at 5 uM after 24 hrs in presence of […]; type: functional, cell-based; method in brief: as §2
SF-295 [24] = test: Genotoxicity in human SF295 cells assessed as DNA strand breaks at 5 uM after 24 hrs by comet assay; type: functional, cell-based; method in brief: as §3
HL-60 [25] = test: Induction of apoptosis in human HL60 cells assessed as cell viability at 5 uM after 24 hrs by trypan blue exclusion assay; type: functional, cell-based; method in brief: as §1
HL-60 [26] = test: Induction of lipid peroxidation in human HL60 cells assessed as increase in TBARS formation at 5 uM after 24 hrs; type: functional, cell-based; method in brief: as §2
SF-295 [27] = test: Induction of apoptosis in human SF295 cells assessed as cell viability at 5 uM after 24 hrs by trypan blue exclusion assay; type: functional, cell-based; method in brief: as §1
HCT-8 [28] = test: Induction of lipid peroxidation in human HCT8 cells assessed as increase in TBARS formation at 5 uM after 24 hrs in presence of […]; type: functional, cell-based; method in brief: as §2
SF-295 [29] = test: Induction of apoptosis in human SF295 cells assessed as apoptotic nuclei at 5 uM after 24 hrs by acridine orange/ethidium bromide staining based fluorescence microscopy; type: functional
Method in brief: (§4)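 Cells exposed 24 h, with or without 24 h pretreatment with 1-bromoheptane. Cell suspension mixed with acridine orange/ethidium bromide (each 100 in PBS) and spread on slide. 300 cells counted per point by fluorescence microscopy to give % apoptotic cells. Mean ± S.E.M. of three experiments.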

HCT-8 [30] = test: Induction of apoptosis in human HCT8 cells assessed as apoptotic nuclei at 5 uM after 24 hrs by acridine orange/ethidium bromide staining based fluorescence microscopy in presence of 1-bromoheptane; type: functional; method in brief: as §4
SF-295 [31] = test: Induction of apoptosis in human SF295 cells assessed as apoptotic nuclei at 5 uM after 24 hrs by acridine orange/ethidium bromide staining based fluorescence microscopy in presence of 1-bromoheptane; type: functional; method in brief: as §4
HL-60 [32] = test: Induction of apoptosis in human HL60 cells assessed as apoptotic nuclei at 5 uM after 24 hrs by acridine orange/ethidium bromide staining based fluorescence microscopy in presence of 1-bromoheptane; type: functional; method in brief: as §4
MDA-MB-435 [33] = test: Induction of apoptosis in human MDA-MB-435 cells assessed as apoptotic nuclei at 5 uM after 24 hrs by acridine orange/ethidium bromide staining based fluorescence microscopy in presence of 1-bromoheptane; type: functional; method in brief: as §4
MDA-MB-435 [34] = test: Induction of apoptosis in human MDA-MB-435 cells assessed as apoptotic nuclei at 5 uM after 24 hrs by acridine orange/ethidium bromide staining based fluorescence microscopy; type: functional; method in brief: as §4
HCT-8 [35] = test: Induction of apoptosis in human HCT8 cells assessed as apoptotic nuclei at 5 uM after 24 hrs by acridine orange/ethidium bromide staining based fluorescence microscopy; type: functional; method in brief: as §4
HL-60 [36] = test: Induction of apoptosis in human HL60 cells assessed as apoptotic nuclei at 5 uM after 24 hrs by acridine orange/ethidium bromide staining based fluorescence microscopy; type: functional; method in brief: as §4

Row | SMILES | IC50 (SF-295 [1]) [nM] | IC50 (MDA-MB-435 [2]) [nM] | Activity (HCT-8 [3]) | Activity (SF-295 [4]) | Activity (MDA-MB-435 [5]) | Activity (SF-295 [6]) | Activity (HCT-8 [7]) | Activity (HCT-8 [8]) | Activity (MDA-MB-435 [9]) | Activity (MDA-MB-435 [10]) | Activity (HL-60 [11]) | Activity (MDA-MB-435 [12]) | Activity (HCT-8 [13]) | Activity (HL-60 [14]) | Activity (MDA-MB-435 [15]) | Activity (HL-60 [16]) | IC50 (HL-60 [17]) [nM] | Activity (SF-295 [18]) | Activity (HCT-8 [19]) | IC50 (HCT-8 [22]) [nM] | also measured
1 | CC1(C)OC2=C(C(=O)C(=O)c3ccccc32)[C@H](n2cc(-c3ccc(F)cc3)nn2)[C@H]1Br | 1760 | 1200 | Active | Active | inactive | inactive | inactive | Active | inactive | Active | Active | Active | Active | inactive | inactive | inactive | 1200 | inactive | inactive | 2260 | Activity (MDA-MB-435 [20]): Active; Activity (SF-295 [21]): inactive; IC50 (PBMC): 3370 nM; Activity (HL-60 [23]): inactive; Activity (SF-295 [24]): Active; Activity (HL-60 [25]): Active; Activity (HL-60 [26]): Active; Activity (SF-295 [27]): Active; Activity (HCT-8 [28]): inactive
2 | CC1(C)OC2=C(C(=O)C(=O)c3ccccc32)[C@H](n2cc(-c3ccccc3)nn2)[C@H]1Br | 1550 | 1220 | Active | Active | inactive | inactive | inactive | Active | inactive | Active | Active | Active | Active | inactive | inactive | inactive | 1010 | inactive | inactive | 1370 | Activity (MDA-MB-435 [20]): Active; Activity (SF-295 [21]): inactive; Activity (HL-60 [23]): inactive; Activity (SF-295 [24]): Active; Activity (HL-60 [25]): Active; Activity (HL-60 [26]): Active; Activity (SF-295 [27]): Active; Activity (HCT-8 [28]): inactive
3 | C=CCC1=C(OC2(CC=C)C(=O)C(=O)c3ccccc3C2=O)C(=O)c2ccccc2C1=O (stereo not given) | > 11700 | > 11700 | – | – | – | – | – | – | – | – | – | – | – | – | – | – | > 11700 | – | – | > 11700 | Activity (SF-295 [29]): 8.3%; Activity (HCT-8 [30]): 9.37%; Activity (SF-295 [31]): 11.47%; Activity (HL-60 [32]): 8.55%; Activity (MDA-MB-435 [33]): 11.36%; Activity (MDA-MB-435 [34]): 7.94%; IC50 (PBMC): > 11700 nM; Activity (HCT-8 [35]): 12.52%; Activity (HL-60 [36]): 3.91%
